Results published in publication PMC5989537 (Journal of natural products, 2018).
Read-outs that look alike come from different tables or passages of the source.

Tests used:
[1] = tested on: L. amazonensis promastigotes; test: Anti-leishmanial MTT viability assay, L. amazonensis promastigotes; format: cell-based, Leishmania (L.) amazonensis
P. falciparum (3D7) = test: Anti-plasmodial SYBR green assay, P. falciparum 3D7 blood parasites; format: cell-based, Plasmodium falciparum
[2] = tested on: intracellular L. (L.) amazonensis amastigotes; test: Intracellular L.; format: cell-based, Leishmania (L.) amazonensis; settings: for intracellular parasitism (in words): 6.125, 25, 50 or 100 μM, 24 h; for reduction of the amastigote number over the control group: at higher concentrations, 24 h incubation, infected BALB/c macrophages
Method in brief: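 BALB/c bone-marrow-derived macrophages infected with stationary-phase L. (L.) amazonensis promastigotes (MHOM/BR/1973/M2269) at MOI 10 for 1 h, washed three times with PBS, then held 24 h at 33 °C, 5% CO2. Test compound added at 6.125, 25, 50 or 100 μM for 24 h at 33 °C. Cells washed, MeOH-fixed and stained; amastigotes counted in 300 cells on triplicate coverslips. Percent reduction taken versus untreated infected cells; two independent experiments.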

T. cruzi epimastigotes = test: Anti-T. cruzi MTT viability assay, epimastigotes; format: cell-based, Trypanosoma cruzi
P. falciparum [3] = settings: cited from earlier work
T. brucei rhodesiense = settings: cited from earlier work
Leishmania donovani = settings: cited from earlier work
T. cruzi = settings: cited from earlier work
[4] = tested on: L. infantum promastigotes; test: Anti-leishmanial MTT viability assay, L. infantum promastigotes; format: cell-based, Leishmania (L.) infantum
HepG2 = test: Cytotoxicity on HepG2 cells; format: cell-based; settings: HepG2, 24 h, MTT
HepG2 cells = test: HepG2 cell morphology by microscopy after treatment; format: cell-based, human; settings: 24 h, concentration 10-fold higher than IC50 (10 μM)
P. falciparum [5] = test: Stage-specific inhibitory activity on highly-synchronized parasites; format: cell-based, Plasmodium falciparum; settings: 10-fold IC50, synchronized parasites
P. falciparum [6] = test: In vitro association with artesunate; format: cell-based, Plasmodium falciparum; settings: isobologram analysis
[7] = Plasmodium falciparum, 3D7, read-out: P. falciparum (3D7) EC50+/−S.D., 3D7 sensitive strain, SYBR green

EC50 (P. falciparum (3D7); [7]) [µM]	SMILES	anti-plasmodial activity against P. falciparum (in words) (P. falciparum (3D7))	also measured
3 ± 1	O=C(NCCCCNCCCNC(=O)c1cc(Br)c(Br)o1)c1cc(Br)c(Br)o1 [Compound 50]		anti-parasitic activity against L. (L.) amazonensis (in words) [1]: active, but considerably less potent; intracellular parasitism (in words) [2]: reduced in a dose-dependent manner; reduction of the amastigote number over the control group [2]: approximately 80%
> 10	O=C(NCCCCNCCCNC(=O)c1cc(Cl)c(Cl)[nH]1)c1cc(Cl)c(Cl)[nH]1 [Compound 33]	completely inactive	
> 10	O=C(NCCCCNCCCNC(=O)c1ccc(F)[nH]1)c1ccc(F)[nH]1 [Compound 35]	completely inactive	
> 10	O=C(NCCCCCCCCNC(=O)c1cc(Br)c(Br)[nH]1)c1cc(Br)c(Br)[nH]1 [Compound 21]	inactive	
4 ± 1	CN(CCCCNC(=O)c1cc(Br)c(Br)[nH]1)CCCNC(=O)c1cc(Br)c(Br)[nH]1 [Compound 16, N-Methyl-pseudoceratidine]	still active	
> 10	O=C(NCCCCNCCCNC(=O)c1ccc(Br)s1)c1ccc(Br)s1 [Compound 42]		anti-parasitic activity against L. (L.) amazonensis (in words) [1]: active, but considerably less potent; intracellular parasitism (in words) [2]: reduced in a dose-dependent manner; reduction of the amastigote number over the control group [2]: approximately 80%
2 ± 1	O=C(NCCCCCCNCCCCCCNC(=O)c1cc(Br)c(Br)[nH]1)c1cc(Br)c(Br)[nH]1 [Compound 25]	as active as pseudoceratidine	
7 ± 1	O=C(NCCCCNCCCNC(=O)c1cc(Br)c[nH]1)c1cc(Br)c[nH]1 [Compound 31, 2,21-debromopseudoceratidine]		
1.1 ± 0.1	O=C(NCCCCNCCCNC(=O)c1cc(Br)c(Br)[nH]1)c1cc(Br)c(Br)[nH]1 [Compound 1, pseudoceratidine]		anti-parasitic activity against L. (L.) infantum (in words) [4]: essentially inactive; anti-parasitic activity against L. (L.) amazonensis (in words) [1]: essentially inactive; anti-parasitic activity against T. cruzi (in words) (T. cruzi epimastigotes): essentially inactive; HepG2 MDL50+/−S.D. (HepG2): 16 ± 1 (14.6 – 17.4) μM; toxicity for HepG2 cells by microscopic morphology (HepG2 cells): not toxic; stage-specific inhibitory activity (in words) (P. falciparum [5]): inhibitory activity in the early ring stages; interaction effect in combination with artesunate (P. falciparum [6]): additive
> 10	O=C(NCCCCCNC(=O)c1cc(Br)c(Br)[nH]1)c1cc(Br)c(Br)[nH]1 [Compound 20]	inactive	anti-parasitic activity against L. (L.) amazonensis (in words) [1]: active, but considerably less potent; anti-parasitic activity against T. cruzi (in words) (T. cruzi epimastigotes): good anti-parasitic activity

Second part, the compound before the results:

SMILES	EC50 (P. falciparum (3D7); [7]) [µM]	anti-plasmodial activity against P. falciparum (in words) (P. falciparum (3D7))	also measured
Cc1ccc(C(=O)NCCCCNCCCNC(=O)c2ccc(C)s2)s1 [Compound 43]	> 10		
Cc1cccc(C(=O)NCCCCNCCCNC(=O)c2cccc(C)n2)n1 [Compound 47]	> 10		
O=C(NCCCCNCCCNC(=O)c1cccc(Cl)n1)c1cccc(Cl)n1 [Compound 46]	> 10		
O=C(NCCCCCNC(=O)c1ccc[nH]1)c1ccc[nH]1 [Compound 28]	> 10		
O=C(NCCSCCNC(=O)c1cc(Br)c(Br)[nH]1)c1cc(Br)c(Br)[nH]1 [Compound 27]	> 10	inactive	anti-parasitic activity against L. (L.) amazonensis (in words) [1]: active, but considerably less potent; anti-parasitic activity against T. cruzi (in words) (T. cruzi epimastigotes): weak activity
O=C(NCCCCNCCCNC(=O)c1ccc[nH]1)c1ccc[nH]1 [Compound 29]	> 10	completely inactive	
Nc1ncc(/C=C/CNC(=O)c2cc(Br)c(Br)[nH]2)[nH]1 [Oroidin]			anti-parasitic activity against P. falciparum (P. falciparum [3]): 3.9 µg/mL; activity against T. brucei rhodesiense (T. brucei rhodesiense): 17.3 µg/mL; activity against Leishmania donovani (in words) (Leishmania donovani): inactive; activity against T. cruzi (in words) (T. cruzi): inactive
O=C(NCCCCNCCCNC(=O)c1cc2ccccc2[nH]1)c1cc2ccccc2[nH]1 [Compound 38]	> 10		
COC(=O)c1cc(Br)c(Br)[nH]1			anti-parasitic activity against P. falciparum (P. falciparum [3]): 7.9 µg/mL
[N-]=[N+]=NCC(=O)N(CCCCNC(=O)c1cc(Br)c(Br)[nH]1)CCCNC(=O)c1cc(Br)c(Br)[nH]1 [Compound 17]	> 10	inactive	anti-parasitic activity against L. (L.) infantum (in words) [4]: inactive; anti-parasitic activity against L. (L.) amazonensis (in words) [1]: inactive; anti-parasitic activity against T. cruzi (in words) (T. cruzi epimastigotes): inactive
O=C(NCCCCNCCCNC(=O)c1nc2ccccc2[nH]1)c1nc2ccccc2[nH]1 [Compound 39]	> 10		
O=C(O)c1cc(Br)c(Br)[nH]1 [4,5-dibromo-1H-pyrrole-2-carboxylic acid]			anti-parasitic activity against P. falciparum (P. falciparum [3]): 5.8 µg/mL
O=C(NCCCNCCCCNCCCNC(=O)c1cc(Br)c(Br)[nH]1)c1cc(Br)c(Br)[nH]1 [Compound 23]	1.9 ± 1.2	as active as pseudoceratidine	anti-parasitic activity against L. (L.) amazonensis (in words) [1]: active, but considerably less potent; EC50 (P. falciparum (3D7); read-out: P. falciparum (3D7) EC50+/−S.D., 3D7 sensitive strain, SYBR green): 2 ± 1 µM; intracellular parasitism (in words) [2]: reduced in a dose-dependent manner; reduction of the amastigote number over the control group [2]: approximately 80%
Cc1ccc(C(=O)NCCCCNCCCNC(=O)c2ccc(C)o2)o1 [Compound 51]		completely inactive	
